The subject of series [1] is A549. Put plainly: Cytotoxicity against human A549 cells assessed as NADH level after 72 hrs by MTS cells. The class given is functional, cell-based. To be noted: A549, 72 h. Summed up:
(§1)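 Human A549 lung, HL60 leukemia and PC3 prostate cancer lines incubated with compound for 72 h. Viability read by MTS colorimetric assay from remaining NADH; EC50 calculated; mean of at least two experiments.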

For series [2], the system named is PANC-1. The series is described as follows: Induction of histone H4 hyperacetylation in human PANC1 cells xenografted in mouse at 50 mg/kg, ip. The class given is functional, organism-based. Also on record: dose 50 mg/kg. Summed up: (§2)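 Mice bearing PANC-1 tumors given a single intraperitoneal dose of 50 mg/kg, vehicle control. Tumors harvested at set time points up to about 24 h. Whole tissue lysates Western blotted with antibodies to acetylated histone H3 or H4, actin as loading control.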

Series [3] has as its system HCT-116. The series is described as follows: Antitumor activity against human HCT116 cells xenografted in mouse assessed as tumor growth inhibition at 40 mg/kg, ip qd for 5 days per week. It is filed as functional. Conditions: route intraperitoneal. Summed up: (§3)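 Human HCT116 colon xenografts in mice; intraperitoneal dosing qdx5 per week, 15 doses in total. %T/C calculated when vehicle-treated mice reached 1 g median tumor size, 10 days after the last dose.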

Series [4] deals with T1, Histone deacetylase 8 (Homo sapiens, UniProt Q9BY41).
T1 sequence (Q9BY41 whole entry): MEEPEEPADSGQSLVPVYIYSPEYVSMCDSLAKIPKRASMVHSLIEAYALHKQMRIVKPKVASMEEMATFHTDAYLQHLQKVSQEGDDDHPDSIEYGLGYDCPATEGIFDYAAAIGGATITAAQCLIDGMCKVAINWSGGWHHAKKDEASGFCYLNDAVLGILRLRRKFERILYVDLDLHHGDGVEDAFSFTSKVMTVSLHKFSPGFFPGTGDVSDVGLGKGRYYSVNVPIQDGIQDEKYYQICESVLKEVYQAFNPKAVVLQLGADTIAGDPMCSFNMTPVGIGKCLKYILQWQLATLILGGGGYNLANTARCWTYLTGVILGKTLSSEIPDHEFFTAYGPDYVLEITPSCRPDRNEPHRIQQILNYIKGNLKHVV
Put plainly: Inhibition of human recombinant HDAC8.

Series [5] has as its system PANC-1. The series is described as follows: Induction of histone H3 hyperacetylation in human PANC1 cells xenografted in mouse at 50 mg/kg, ip. It is filed as functional, organism-based. Further details: dose 50 mg/kg. Summed up:
as §2

Series [6] has as its target T2, Protein deacetylase HDAC6 (Homo sapiens, UniProt Q9UBN7).
T2 sequence (Q9UBN7 whole entry): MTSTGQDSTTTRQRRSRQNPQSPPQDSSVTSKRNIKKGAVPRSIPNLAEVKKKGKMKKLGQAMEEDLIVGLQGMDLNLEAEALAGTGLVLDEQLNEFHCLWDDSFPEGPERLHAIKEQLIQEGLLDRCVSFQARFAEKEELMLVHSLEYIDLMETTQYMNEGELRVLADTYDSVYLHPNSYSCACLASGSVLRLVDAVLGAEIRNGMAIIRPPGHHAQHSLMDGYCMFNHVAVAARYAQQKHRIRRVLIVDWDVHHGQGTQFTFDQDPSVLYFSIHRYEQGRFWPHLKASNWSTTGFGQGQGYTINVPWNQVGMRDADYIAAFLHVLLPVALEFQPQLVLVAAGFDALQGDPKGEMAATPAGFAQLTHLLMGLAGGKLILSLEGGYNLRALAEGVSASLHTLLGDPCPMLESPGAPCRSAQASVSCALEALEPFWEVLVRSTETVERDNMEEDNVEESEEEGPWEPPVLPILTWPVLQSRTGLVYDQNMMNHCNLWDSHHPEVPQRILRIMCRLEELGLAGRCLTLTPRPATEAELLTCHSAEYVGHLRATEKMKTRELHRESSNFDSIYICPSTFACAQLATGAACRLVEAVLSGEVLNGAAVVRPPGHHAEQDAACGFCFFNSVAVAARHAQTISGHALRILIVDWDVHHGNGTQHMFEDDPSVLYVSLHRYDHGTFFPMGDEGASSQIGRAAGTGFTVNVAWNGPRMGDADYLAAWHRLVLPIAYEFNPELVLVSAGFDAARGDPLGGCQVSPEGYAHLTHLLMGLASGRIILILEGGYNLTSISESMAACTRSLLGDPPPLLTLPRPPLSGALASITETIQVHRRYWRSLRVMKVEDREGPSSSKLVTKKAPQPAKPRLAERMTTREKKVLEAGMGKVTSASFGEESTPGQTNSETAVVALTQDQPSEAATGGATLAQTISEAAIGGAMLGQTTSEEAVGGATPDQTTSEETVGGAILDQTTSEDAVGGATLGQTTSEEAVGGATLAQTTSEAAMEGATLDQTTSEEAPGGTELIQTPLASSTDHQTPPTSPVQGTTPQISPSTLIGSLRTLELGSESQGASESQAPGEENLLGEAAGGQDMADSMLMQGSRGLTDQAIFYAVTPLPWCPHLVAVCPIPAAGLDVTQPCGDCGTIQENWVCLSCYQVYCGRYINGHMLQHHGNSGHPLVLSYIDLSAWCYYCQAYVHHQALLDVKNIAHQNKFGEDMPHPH
The series is described as follows: Inhibition of human recombinant HDAC6. Summed up:
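Purified recombinant human HDAC-2 or HDAC-6 at known enzyme concentration with tBOC(Ac)-Lys-AMC as substrate. IC50 is the mean of at least three experiments.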

In series [7] the test system is PC-3. The series is described as follows: Cytotoxicity against human PC3 cells assessed as NADH level after 72 hrs by MTS cells. To be noted: PC-3, 72 h. The class given is functional, cell-based. Summed up:
as §1

Series [8] concerns HL-60. The series is described as follows: Induction of histone H4 hyperacetylation in human HL60 cells after 4 hrs by Western blotting. The class given is functional, cell-based. Conditions: HL-60, 4 h. Summed up:
(§4)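 HL60 leukemia cells exposed 4 h to 2.5-fold serial dilutions of compound, DMSO control. Whole-cell lysates Western blotted for acetylated histone H3 and H4, PCNA as loading control. Signals quantified to give the half-maximal response concentration.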

Series [9] has as its system Mus musculus. Put plainly: Toxicity in human HCT116 cells xenografted mouse assessed as change in body weight at 15 mg/kg, […]. To be noted: in vivo, ip, 120 h. Also on record: dose 15 mg/kg, route intraperitoneal. It is filed as organism-based, HCT-116.
Series [10] has as its system HCT-116. Put plainly: Antitumor activity against human HCT116 cells xenografted in mouse assessed as tumor growth inhibition at 25 mg/kg, ip qd for 5 days per week. It is filed as functional. Conditions: route intraperitoneal. Summed up:
as §3

Series [11] relates to Mus musculus. The series is described as follows: Toxicity in human HCT116 cells xenografted mouse assessed as change in body weight at 40 mg/kg, […]. It is filed as organism-based, HCT-116. Further details: dose 40 mg/kg, route intraperitoneal. Conditions: in vivo, ip, 120 h.
Series [12] concerns HCT-116. Put plainly: Antitumor activity against human HCT116 cells xenografted in mouse assessed as tumor growth inhibition at 15 mg/kg, ip qd for 5 days per week. It is filed as functional. To be noted: route intraperitoneal. Summed up:
as §3

Series [13] deals with Mus musculus. The series is described as follows: Toxicity in human HCT116 cells xenografted mouse assessed as change in body weight at 25 mg/kg, […]. Conditions: in vivo, ip, 120 h. The class given is organism-based, HCT-116. Further details: dose 25 mg/kg, route intraperitoneal.
Series [14] concerns HL-60. The series is described as follows: Induction of histone H3 hyperacetylation in human HL60 cells after 4 hrs by Western blotting. The class given is functional, cell-based. Conditions: HL-60, 4 h. Summed up:
as §4

A short description of series [15]: Inhibition of HDAC assessed as induction of p21WAF1 expression in engineered cell line by luciferase reporter gene assay.
The subject of series [16] is HL-60. Put plainly: Cytotoxicity against human HL60 cells assessed as NADH level after 72 hrs by MTS cells. It is filed as functional, cell-based. To be noted: HL-60, 72 h. Summed up:
as §1

The source made the active and inactive calls. The rule behind the calls is not given here.

The text below walks through data of ChEMBL document CHEMBL1158589, “Benzimidazole and imidazole inhibitors of histone deacetylases: Synthesis and biological activity” (Bioorg Med Chem Lett, 2010).

Take `CN1CCC[C@@H](n2c(-c3cccc(/C=C/C(=O)NO)c3)nc3ccccc32)C1`: the EC50 in series [1] was 300 nM; in series [7] it was 50 nM; in series [8] it was 110 nM; in [14], 100 nM; in [15] it was 1000 nM; in [16], 40 nM. Also, the outcome in series [2] and in series [5] was Active. Besides, the T/C in [3] is reported as 45%; in series [10], 47%; in [12], 66%. Further, the IC50 in series [4] was found to be 200 nM; in [6], 100 nM. For the same molecule, the Activity in series [9] is 1.7%; in series [11] it was -3.6%; in [13], -2.5%.
